Experimental findings from ChEMBL document CHEMBL1156620, “Structure-activity relationship studies on a novel class of antiproliferative agents derived from Lavendustin A. Part I: Ring A modifications” (Bioorg Med Chem, 2008) are described below.

pIC50: −log10 of the molar value.

The subject of assay [1] is HaCaT. The experiment in a line: Antiproliferative activity against human HaCaT cells after 3 days by sulforhodamine B assay. The format is functional, cell-based. The note with it: 72 h. The method in brief: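 HaCaT keratinocytes kept in DMEM with 5% FCS, trypsinized and seeded at 4000 cells/0.2 mL/well in 96-well plates. Medium swapped after 24 h for fresh medium with graded compound concentrations. Proliferation read by sulforhodamine B colorimetry after 3 days. IC50 taken as the average of at least two independent measurements.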
For orientation: In SRB staining, fixed cells bind dye roughly in proportion to their protein.

The test system of assay [2] is HaCaT. The experiment in a line: Antimitotic activity against human HaCaT cells assessed as mitotic index at 100 uM after 20 hrs. It counts as functional. The method in brief: (§1)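 HaCaT cells grown in DMEM with 5% FCS, seeded in chamber slides at 24000 cells/0.4 ml/well. After 24 h, medium replaced with fresh medium containing the stated compound concentration, then 20 h incubation. Cells fixed in 90% acetone for 5 min at room temperature. DNA stained with DAPI (0.5 μg/ml, 1 h, RT). Metaphase-arrested cells scored by fluorescence microscopy, at least 300 cells per concentration. Mitotic index = 100% × mitotic/total cells.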

In assay [3] the test system is HaCaT. The assay can be described thus: Antimitotic activity against human HaCaT cells assessed as mitotic index at 1 uM after 20 hrs. The format is functional. The method in brief: as §1
In assay [4] the test system is HaCaT. The experiment in a line: Antimitotic activity against human HaCaT cells assessed as mitotic index at 0.5 uM after 20 hrs. The format is functional. In short, it runs like this:
as §1

In assay [5] the test system is HaCaT. The experiment in a line: Antimitotic activity against human HaCaT cells assessed as mitotic index at 3 uM after 20 hrs. The format is functional. The method in brief:
as §1

Assay [6] concerns HaCaT. The experiment in a line: Antimitotic activity against human HaCaT cells assessed as mitotic index at 2.5 uM after 20 hrs. The format is functional. In short, it runs like this: as §1
Assay [7] deals with HaCaT. The experiment in a line: Antimitotic activity against human HaCaT cells assessed as mitotic index at 10 uM after 20 hrs. It counts as functional. In short, it runs like this:
as §1

In assay [8] the test system is HaCaT. The assay can be described thus: Antimitotic activity against human HaCaT cells assessed as mitotic index at 20 uM after 20 hrs. It counts as functional. In short, it runs like this:
as §1

Assay [9] relates to HaCaT. The experiment in a line: Antimitotic activity against human HaCaT cells assessed as mitotic index at 0.4 uM after 20 hrs. It counts as functional. In short, it runs like this:
as §1

Assay [10] concerns HaCaT. The experiment in a line: Antimitotic activity against human HaCaT cells assessed as mitotic index at 30 uM after 20 hrs. The format is functional. The method in brief: as §1
The subject of assay [11] is HaCaT. The assay can be described thus: Antimitotic activity against human HaCaT cells assessed as mitotic index at 1.5 uM after 20 hrs. The format is functional. The method in brief:
as §1

For assay [12], the system named is HaCaT. The assay can be described thus: Antimitotic activity against human HaCaT cells assessed as mitotic index at 2 uM after 20 hrs. The format is functional. In short, it runs like this:
as §1

Assay [13] relates to HaCaT. The assay can be described thus: Antimitotic activity against human HaCaT cells assessed as mitotic index at 0.2 uM after 20 hrs. The format is functional. The method in brief: as §1
Assay [14] deals with HaCaT. The experiment in a line: Antimitotic activity against human HaCaT cells assessed as mitotic index at 50 uM after 20 hrs. It counts as functional. The method in brief:
as §1

For a further assay, the target named is Tubulin (Sus scrofa, UniProt P02554+P02550). The assay can be described thus: Inhibition of pig brain tubulin polymerization. The method in brief:
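Pig brain tubulin purified by three warm/cold assembly cycles in 1 M monosodium glutamate pH 6.6 with 1 mM GTP. Compound (DMSO, 4% v/v final) preincubated with tubulin 15 min at 30 °C in 0.8 M glutamate pH 6.6 without GTP. Samples then chilled, given GTP, and shifted from 0 °C to 30 °C. Turbidity read at 350 nm. IC50 is 50% inhibition of polymerization extent at 20 min, by linear interpolation.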

The target of another assay is Tubulin (Sus scrofa) (UniProt P02554+P02550). The assay can be described thus: Binding affinity to pig brain tubulin at 10 uM after 15 mins relative to control.
Sequence of Tubulin (Sus scrofa) (P02550 whole entry, looked up): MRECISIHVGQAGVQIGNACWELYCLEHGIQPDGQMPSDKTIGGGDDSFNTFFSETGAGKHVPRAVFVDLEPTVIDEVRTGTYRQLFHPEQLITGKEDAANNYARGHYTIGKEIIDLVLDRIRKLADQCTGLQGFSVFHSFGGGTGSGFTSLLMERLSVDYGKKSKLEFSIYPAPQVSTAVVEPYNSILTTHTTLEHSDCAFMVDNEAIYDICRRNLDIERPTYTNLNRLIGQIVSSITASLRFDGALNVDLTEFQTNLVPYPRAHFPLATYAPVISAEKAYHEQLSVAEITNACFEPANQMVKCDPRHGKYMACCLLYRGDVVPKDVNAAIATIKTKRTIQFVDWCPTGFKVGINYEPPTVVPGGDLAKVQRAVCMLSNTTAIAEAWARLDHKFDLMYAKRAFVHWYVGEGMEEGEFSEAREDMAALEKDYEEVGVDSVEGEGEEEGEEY
Sequence of Tubulin (Sus scrofa) (P02554 whole entry, looked up): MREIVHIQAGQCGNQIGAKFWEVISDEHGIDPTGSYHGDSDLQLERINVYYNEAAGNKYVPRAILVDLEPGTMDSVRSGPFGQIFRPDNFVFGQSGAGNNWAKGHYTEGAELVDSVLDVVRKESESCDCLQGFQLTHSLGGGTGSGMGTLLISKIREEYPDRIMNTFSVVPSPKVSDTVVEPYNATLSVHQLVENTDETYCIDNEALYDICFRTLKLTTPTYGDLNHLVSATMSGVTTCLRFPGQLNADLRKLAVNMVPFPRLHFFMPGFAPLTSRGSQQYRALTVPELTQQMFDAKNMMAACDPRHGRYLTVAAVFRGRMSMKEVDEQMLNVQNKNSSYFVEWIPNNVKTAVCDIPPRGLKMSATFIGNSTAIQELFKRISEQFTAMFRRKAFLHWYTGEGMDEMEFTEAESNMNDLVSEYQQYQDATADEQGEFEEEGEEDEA

As usually defined, the pIC50 is the IC50 on a negative log10 scale, so that one unit is a factor of ten. In the assay on HaCaT [1], `COC(=O)c1cc(CCc2ccc3c(c2)OCO3)ccc1O` had a pIC50 of 4.44. The Activity with HaCaT [2] is on record as 2.9%.
As for `COC(=O)c1cc(CCc2cc(OC)ccc2Br)ccc1O`, the Activity in the assay on HaCaT [3] is 20%. The compound also gave a pIC50 with HaCaT [1] of 6.68.
For `CCc1ccc(OC)c(CCc2ccc(O)c(C(=O)OC)c2)c1`, the Activity with HaCaT [3] is listed as 44%. In the assay with HaCaT [1], this compound showed a pIC50 of 6.37.
In the case of `COC(=O)c1cc(CCc2cccc(OC)c2OC)ccc1O`, the pIC50 in the assay with HaCaT [1] was 4.48. Besides, in the assay on HaCaT [2], the Activity is 3.7%.
In turn, `CCOc1ccc(OC)c(CCc2ccc(O)c(C(=O)OC)c2)c1` gave a pIC50 with HaCaT [1] of 6.27. Besides, in the assay on HaCaT [4], the Activity is reported as 31%.
Consider `COC(=O)c1cc(CCc2cc(OC)ccc2N(C)C)ccc1O`, for which the pIC50 in the assay on HaCaT [1] is 6.19. For the same compound, in the assay on HaCaT [5], the Activity is 42%.
In turn, `COC(=O)c1cc(CCc2cc(SC)ccc2OC)ccc1O` showed a pIC50 with HaCaT [1] of 6.07. The Activity in the assay with HaCaT [6] is given as 37%.
In turn, `COC(=O)c1cc(CCc2cc(OC)c(OC)c(OC)c2)ccc1O` had a pIC50 in the assay with HaCaT [1] of 5.46. Further, the Activity with HaCaT [7] is recorded as 18%.
With `COC(=O)c1cc(CCc2cc(N(C)C)ccc2OC)ccc1O`, the pIC50 in the assay with HaCaT [1] is 6.04. The Activity with HaCaT [6] is recorded as 28%.
In the assay with HaCaT [1], `COC(=O)c1cc(CCc2cc(OC)c(C(C)(C)C)cc2C(C)=O)ccc1O` had a pIC50 of 5.09. The Activity in the assay on HaCaT [2] was found to be 4.4%.
Turning to `COC(=O)c1cc(CCc2cc(O)ccc2OC)ccc1O`, in the assay on HaCaT [1], the pIC50 is 5.06. The Activity in the assay with HaCaT [8] came to 57%.
`COC(=O)c1cc(CCc2cc(OC(C)=O)ccc2OC(C)=O)ccc1O` showed a pIC50 in the assay with HaCaT [1] of 4.62.
For the compound `CCc1cccc(OC)c1CCc1ccc(O)c(C(=O)OC)c1`, the Activity in the assay with HaCaT [3] came out at 50%. The pIC50 in the assay with HaCaT [1] is 6.70.
Consider `CCc1ccc(OC)cc1CCc1ccc(O)c(C(=O)OC)c1`, for which the negative logarithm of the IC50 (pIC50) in the assay with HaCaT [1] is 6.89. For the same compound, the Activity in the assay with HaCaT [9] was 47%.
Compound `COC(=O)c1cc(CCc2cc(Cl)ccc2OC)ccc1O` gave a pIC50 in the assay on HaCaT [1] of 5.16. Besides, the Activity in the assay on HaCaT [10] worked out at 27%.
On to `COC(=O)c1cc(CCc2cc(OC)ccc2C(C)=O)ccc1O`, for which, in the assay with HaCaT [1], the pIC50 was 7.39. Besides, the Activity with HaCaT [11] was 46%.
As for `COC(=O)c1cc(CCc2ccccc2OC)ccc1O`, the pIC50 in the assay on HaCaT [1] was 4.70. Also, the Activity in the assay with HaCaT [10] was determined as 16%.
`CCc1ccc(CC)c(CCc2ccc(O)c(C(=O)OC)c2)c1`: in the assay on HaCaT [12], the Activity is listed as 30%. In addition, the pIC50 in the assay with HaCaT [1] was 6.19.
The corresponding values for `COC(=O)c1cc(CCc2cc(OC)ccc2O)ccc1O` are 27% and 5.96.
As to `COC(=O)c1cc(CCc2cccc(OC)c2)ccc1O`, the pIC50 with HaCaT [1] is 4.43. For the same compound, the Activity in the assay with HaCaT [2] was determined as 36%.
`COC(=O)c1cc(CCc2c(OC)cccc2OC)ccc1O`: in the assay with HaCaT [1], the pIC50 is 6.96. Also, the Activity with HaCaT [9] is recorded as 24%.
`CCOc1ccc(OC)cc1CCc1ccc(O)c(C(=O)OC)c1` had a pIC50 with HaCaT [1] of 6.92. The Activity in the assay with HaCaT [13] was 38%.
As to `CCOc1ccc(OCC)c(CCc2ccc(O)c(C(=O)OC)c2)c1`, the pIC50 in the assay with HaCaT [1] is 6.42. Moreover, the Activity in the assay with HaCaT [5] is 20%.
As to `COC(=O)c1cc(CCc2c(OC)ccc(OC)c2OC)ccc1O`, the pIC50 with HaCaT [1] was 5.46. Besides, the Activity with HaCaT [7] stood at 25%.
With `COC(=O)c1cc(CCc2ccc(OC)cc2OC)ccc1O`, the pIC50 in the assay with HaCaT [1] is 4.72. The Activity in the assay on HaCaT [2] worked out at 7.2%.
As to `COC(=O)c1cc(CCc2cc(C(C)=O)ccc2OC)ccc1O`, the Activity in the assay with HaCaT [12] is given as 26%. In addition, the pIC50 with HaCaT [1] was 6.18.
`COC(=O)c1cc(CCc2cc(O)ccc2O)ccc1O`: the pIC50 with HaCaT [1] is 4.68. Also, the Activity with HaCaT [14] is 2.2%.
Broadly, the IC50 is the concentration at which inhibition is half-maximal. With `COC(=O)c1cc(CCc2cc(OC)ccc2OC)ccc1O`, the pIC50 in the assay with HaCaT [1] was 7.33. The Activity in the assay on HaCaT [13] worked out at 36%; on Tubulin (Sus scrofa), 43%. This compound came in with an IC50 against Tubulin of 1 µM.
